# Experimental data from ChEMBL document CHEMBL1145440, “SAR and QSAR studies on the N-terminally acylated pentapeptide agonists for GPR54” (J Med Chem, 2007).
# Square brackets hold non-standard residues; d marks the D form. Peptide text beside a SMILES is read from it. Trx = NC[C@H]1CC[C@H](C(=O)O)CC1; 4Amb = NCc1ccc(C(=O)O)cc1; 3Abz = Nc1cccc(C(=O)O)c1; 4Abz = Nc1ccc(C(=O)O)cc1; 2Abz = Nc1ccccc1C(=O)O; Ahx = NCCCCCC(=O)O
# Assays:
# KiSS-1 receptor [1] = target: T1, KiSS-1 receptor (Homo sapiens, UniProt Q969F8); test: Agonist activity at GPR54 expressed in CHO cells assessed as intracellular calcium mobilization at 10 nM relative to KP-10; format: functional, cell-based
# Method in brief: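 FLIPR Fluo3 Ca2+ mobilization in CHO/dhfr cells stably expressing GPR54, read over 40 s. Peptide tested at 10 nM (n = 3). Maximum signal expressed as a percentage of the maximum induced by 1 µM KP-10 (n = 3).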
# KiSS-1 receptor [2] = target: T1, KiSS-1 receptor; test: Ratio of EC50 of drug for GPR54 to EC50 of KP-10 for GPR54; format: functional
# Method in brief: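 Q calculated as EC50(compound)/EC50(KP-10), with KP-10 run as control on each FLIPR Ca2+ plate (GPR54/CHO cells) to correct for plate-to-plate variation.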
# KiSS-1 receptor [3] = target: T1, KiSS-1 receptor; test: Agonist activity at GPR54 expressed in CHO cells assessed as intracellular calcium mobilization; format: functional, cell-based
# T1 sequence (Q969F8 whole entry): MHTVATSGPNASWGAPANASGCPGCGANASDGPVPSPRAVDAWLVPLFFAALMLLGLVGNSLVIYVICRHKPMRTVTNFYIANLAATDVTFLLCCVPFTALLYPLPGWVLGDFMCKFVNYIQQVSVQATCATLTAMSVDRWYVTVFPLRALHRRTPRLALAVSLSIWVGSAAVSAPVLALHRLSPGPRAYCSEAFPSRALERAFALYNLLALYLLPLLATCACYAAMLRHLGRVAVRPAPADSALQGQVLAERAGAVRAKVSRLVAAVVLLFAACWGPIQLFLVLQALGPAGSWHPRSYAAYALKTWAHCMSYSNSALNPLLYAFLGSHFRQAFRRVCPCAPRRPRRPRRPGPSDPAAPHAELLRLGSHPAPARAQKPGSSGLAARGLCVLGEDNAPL
SMILES,Activity (KiSS-1 receptor [1]) [%],Ratio EC50 (KiSS-1 receptor [2]),EC50 (KiSS-1 receptor [3]) [nM]
CC(C)C[C@H](NC(=O)CNC(=O)[C@H](Cc1ccccc1)NC(=O)c1ccc(CO)cc1)C(=O)N[C@@H](CCCNC(=N)N)C(=O)N[C@@H](Cc1c[nH]c2ccccc12)C(N)=O,95.4,4.7,
CC(C)C[C@H](NC(=O)CNC(=O)[C@H](Cc1ccccc1)NC(=O)c1ccccc1N)C(=O)N[C@@H](CCCNC(=N)N)C(=O)N[C@@H](Cc1c[nH]c2ccccc12)C(N)=O (H-[2Abz]FGLRW-NH2),94,2.8,3.1
CC(C)C[C@H](NC(=O)CNC(=O)[C@H](Cc1ccccc1)NC(=O)c1ccccn1)C(=O)N[C@@H](CCCN=C(N)N)C(=O)N[C@@H](Cc1c[nH]c2ccccc12)C(N)=O,,,0.8
CC(C)C[C@H](NC(=O)CNC(=O)[C@H](Cc1ccccc1)NC(=O)c1ccc(NC(=N)N)cc1)C(=O)N[C@@H](CCCNC(=N)N)C(=O)N[C@@H](Cc1c[nH]c2ccccc12)C(N)=O,91.2,2.9,1.7
CC(=O)NCc1ccc(C(=O)N[C@@H](Cc2ccccc2)C(=O)NCC(=O)N[C@@H](CC(C)C)C(=O)N[C@@H](CCCNC(=N)N)C(=O)N[C@@H](Cc2c[nH]c3ccccc23)C(N)=O)cc1 (Ac-[4Amb]FGLRW-NH2),101,,
CC(C)C[C@H](NC(=O)CNC(=O)[C@H](Cc1ccccc1)NC(=O)c1ccncc1)C(=O)N[C@@H](CCCNC(=N)N)C(=O)N[C@@H](Cc1c[nH]c2ccccc12)C(N)=O,102,2.4,1.7
CC(C)C[C@H](NC(=O)CNC(=O)[C@H](Cc1ccccc1)NC(=O)c1ccc([N+](=O)[O-])cc1)C(=O)N[C@@H](CCCNC(=N)N)C(=O)N[C@@H](Cc1c[nH]c2ccccc12)C(N)=O,94.3,1.5,1
CC(C)C[C@H](NC(=O)CNC(=O)[C@H](Cc1ccccc1)NC(=O)c1ccc(CN(Cc2ccccc2)Cc2ccccc2)cc1)C(=O)N[C@@H](CCCNC(=N)N)C(=O)N[C@@H](Cc1c[nH]c2ccccc12)C(N)=O,9.3,,
CC(C)C[C@H](NC(=O)CNC(=O)[C@H](Cc1ccccc1)NC(=O)[C@H]1CC[C@H](CN)CC1)C(=O)N[C@@H](CCCNC(=N)N)C(=O)N[C@@H](Cc1c[nH]c2ccccc12)C(N)=O (H-[Trx]FGLRW-NH2),9.9,,
CC(C)C[C@H](NC(=O)CNC(=O)[C@H](Cc1ccccc1)NC(=O)c1ccc(CO)cc1)C(=O)N[C@@H](CCCN=C(N)N)C(=O)N[C@@H](Cc1c[nH]c2ccccc12)C(N)=O,,,3
CC(C)C[C@H](NC(=O)CNC(=O)[C@H](Cc1ccccc1)NC(=O)c1ccc(CN(Cc2ccccn2)Cc2ccccn2)cc1)C(=O)N[C@@H](CCCNC(=N)N)C(=O)N[C@@H](Cc1c[nH]c2ccccc12)C(N)=O,88.9,,
CC(C)C[C@H](NC(=O)CNC(=O)[C@H](Cc1ccccc1)NC(=O)CCCCCN)C(=O)N[C@@H](CCCNC(=N)N)C(=O)N[C@@H](Cc1c[nH]c2ccccc12)C(N)=O (H-[Ahx]FGLRW-NH2),1.6,,
CC(C)C[C@H](NC(=O)CNC(=O)[C@H](Cc1ccccc1)NC(=O)c1ccc(CNCc2ccccc2)cc1)C(=O)N[C@@H](CCCNC(=N)N)C(=O)N[C@@H](Cc1c[nH]c2ccccc12)C(N)=O,86.5,5.6,3.3
CC(C)C[C@H](NC(=O)CNC(=O)[C@H](Cc1ccccc1)NC(=O)c1c(F)c(F)c(F)c(F)c1F)C(=O)N[C@@H](CCCNC(=N)N)C(=O)N[C@@H](Cc1c[nH]c2ccccc12)C(N)=O,0.6,,> 100
CC(C)C[C@H](NC(=O)CNC(=O)[C@H](Cc1ccccc1)NC(=O)c1ccc(F)cc1)C(=O)N[C@@H](CCCNC(=N)N)C(=O)N[C@@H](Cc1c[nH]c2ccccc12)C(N)=O,95.6,,
CC(C)C[C@H](NC(=O)CNC(=O)[C@H](Cc1ccccc1)NC(=O)c1ccc(N)cc1)C(=O)N[C@@H](CCCNC(=N)N)C(=O)N[C@@H](Cc1c[nH]c2ccccc12)C(N)=O (H-[4Abz]FGLRW-NH2),90.4,,
CC(C)C[C@H](NC(=O)CNC(=O)[C@H](Cc1ccccc1)NC(=O)c1cc(O)c(O)c(O)c1)C(=O)N[C@@H](CCCN=C(N)N)C(=O)N[C@@H](Cc1c[nH]c2ccccc12)C(N)=O,,,> 100
CC(C)C[C@H](NC(=O)CNC(=O)[C@H](Cc1ccccc1)NC(=O)c1ccc(O)cc1)C(=O)N[C@@H](CCCNC(=N)N)C(=O)N[C@@H](Cc1c[nH]c2ccccc12)C(N)=O,94.6,,
CC(C)C[C@H](NC(=O)CNC(=O)[C@H](Cc1ccccc1)NC(=O)c1cccc(N)c1)C(=O)N[C@@H](CCCNC(=N)N)C(=O)N[C@@H](Cc1c[nH]c2ccccc12)C(N)=O (H-[3Abz]FGLRW-NH2),88.5,4.2,4.7
CC(C)C[C@H](NC(=O)CNC(=O)[C@H](Cc1ccccc1)NC(=O)c1ccc(CN)cc1)C(=O)N[C@@H](CCCNC(=N)N)C(=O)N[C@@H](Cc1c[nH]c2ccccc12)C(N)=O (H-[4Amb]FGLRW-NH2),96.5,3.4,3.1

# Now from value to compound:
Activity (KiSS-1 receptor [1]) [%],Ratio EC50 (KiSS-1 receptor [2]),EC50 (KiSS-1 receptor [3]) [nM],SMILES
91.8,,,CC(C)C[C@H](NC(=O)CNC(=O)[C@H](Cc1ccccc1)NC(=O)c1ccc(Cl)cc1)C(=O)N[C@@H](CCCNC(=N)N)C(=O)N[C@@H](Cc1c[nH]c2ccccc12)C(N)=O
89.3,4.5,2.7,CC(C)C[C@H](NC(=O)CNC(=O)[C@H](Cc1ccccc1)NC(=O)c1ccc(CNCc2ccccn2)cc1)C(=O)N[C@@H](CCCNC(=N)N)C(=O)N[C@@H](Cc1c[nH]c2ccccc12)C(N)=O
,,5,CC(C)C[C@H](NC(=O)CNC(=O)[C@H](Cc1ccccc1)NC(=O)c1ccccc1O)C(=O)N[C@@H](CCCN=C(N)N)C(=O)N[C@@H](Cc1c[nH]c2ccccc12)C(N)=O
,,2,CC(C)C[C@H](NC(=O)CNC(=O)[C@H](Cc1ccccc1)NC(=O)c1ccc[nH]1)C(=O)N[C@@H](CCCN=C(N)N)C(=O)N[C@@H](Cc1c[nH]c2ccccc12)C(N)=O
99.7,1.6,1.2,CC(C)C[C@H](NC(=O)CNC(=O)[C@H](Cc1ccccc1)NC(=O)c1cccc(O)c1)C(=O)N[C@@H](CCCNC(=N)N)C(=O)N[C@@H](Cc1c[nH]c2ccccc12)C(N)=O
93.7,,,CC(C)C[C@H](NC(=O)CNC(=O)[C@H](Cc1ccccc1)NC(=O)c1ccc(CNC(=N)N)cc1)C(=O)N[C@@H](CCCNC(=N)N)C(=O)N[C@@H](Cc1c[nH]c2ccccc12)C(N)=O
90.1,6.6,,CC(C)C[C@H](NC(=O)CNC(=O)[C@H](Cc1ccccc1)NC(=O)c1ccccc1O)C(=O)N[C@@H](CCCNC(=N)N)C(=O)N[C@@H](Cc1c[nH]c2ccccc12)C(N)=O
1,,,CC(C)C[C@H](NC(=O)CNC(=O)[C@H](Cc1ccccc1)NC(=O)c1cc(O)c(O)c(O)c1)C(=O)N[C@@H](CCCNC(=N)N)C(=O)N[C@@H](Cc1c[nH]c2ccccc12)C(N)=O
104,1.6,1.2,COc1ccc(C(=O)N[C@@H](Cc2ccccc2)C(=O)NCC(=O)N[C@@H](CC(C)C)C(=O)N[C@@H](CCCNC(=N)N)C(=O)N[C@@H](Cc2c[nH]c3ccccc23)C(N)=O)cc1
95.8,1.7,,CC(C)C[C@H](NC(=O)CNC(=O)[C@H](Cc1ccccc1)NC(=O)c1ccc[nH]1)C(=O)N[C@@H](CCCNC(=N)N)C(=O)N[C@@H](Cc1c[nH]c2ccccc12)C(N)=O
93.5,4.1,3,CC(C)C[C@H](NC(=O)CNC(=O)[C@H](Cc1ccccc1)NC(=O)c1cccnc1)C(=O)N[C@@H](CCCNC(=N)N)C(=O)N[C@@H](Cc1c[nH]c2ccccc12)C(N)=O
88.4,,,CC(C)C[C@H](NC(=O)CNC(=O)[C@H](Cc1ccccc1)NC(=O)c1c[nH]cn1)C(=O)N[C@@H](CCCNC(=N)N)C(=O)N[C@@H](Cc1c[nH]c2ccccc12)C(N)=O
92.1,4,3,CC(C)C[C@H](NC(=O)CNC(=O)[C@H](Cc1ccccc1)NC(=O)c1ccccc1OC(=O)c1ccccc1O)C(=O)N[C@@H](CCCNC(=N)N)C(=O)N[C@@H](Cc1c[nH]c2ccccc12)C(N)=O
